Measurements from ChEMBL document CHEMBL5143713, “Multitarget, Selective Compound Design Yields Potent Inhibitors of a Kinetoplastid Pteridine Reductase 1” (J Med Chem, 2022).

Legend:
[1] = target: T1, Dihydrofolate reductase (Homo sapiens, UniProt P00374); test: Inhibition of recombinant human DHFR expressed in Escherichia coli BL21 (DE3) cells using dihydrofolate as substrate in presence of NADPH by spectrophotometric analysis; format: toxicity
T1 sequence (P00374 whole entry): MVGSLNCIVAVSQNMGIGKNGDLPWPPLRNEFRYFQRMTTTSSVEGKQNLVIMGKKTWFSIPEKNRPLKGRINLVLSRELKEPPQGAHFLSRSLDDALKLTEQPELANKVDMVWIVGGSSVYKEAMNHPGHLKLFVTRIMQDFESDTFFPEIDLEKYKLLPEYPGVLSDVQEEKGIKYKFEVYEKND

[2] = system: 786-0; test: Mitochondrial toxicity in human 786-0 cells at 10 uM incubated with compound for 6 hrs followed by incubation with MitoTracker Red chloromethyl-X-rosamine dye for 45 mins by imaging analysis relative to control; format: cell-based; conditions: 786-0, 6 h
Outline: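 Tested at 10 μM. 786-O cells kept in RPMI-1640 with 2 mM glutamine, 10% FCS, streptomycin 100 μg/mL and penicillin G 100 U/mL. Mitochondrial toxicity read as MitoTracker Red (chloromethyl-X-rosamine) uptake by high-content imaging.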

[3] = system: human DHFR versus Trypanosoma brucei DHFR; test: Selectivity index, ratio of IC50 for human DHFR to IC50 for Trypanosoma brucei DHFR; format: toxicity; conditions: read-out: Ratio IC50
[4] = system: human DHFR versus Trypanosoma brucei PTR1; test: Selectivity index, ratio of IC50 for human DHFR to IC50 for Trypanosoma brucei PTR1; format: toxicity; conditions: read-out: Ratio IC50
[5] = system: A549; test: Cytotoxicity against human A549 cells at 10 uM measured after 48 hrs by Celltiter-Glo assay relative to control; format: toxicity, cell-based; conditions: a549, 48 h
Outline: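 Tested at 10 μM. A549 cells grown in DMEM with 10% FCS, streptomycin 100 μg/mL and penicillin G 100 U/mL. Viability read as cellular ATP by CellTiter-Glo luminescence.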

[6] = target: CYP2C19 (Homo sapiens, UniProt P33261); test: Inhibition of CYP2C19 (unknown origin) expressed in baculovirus-infected insect cells at 10 uM using CYP/Luciferin as substrate incubated for 30 mins in presence of NADPH by luminescence based analysis relative to control; format: ADME; conditions: probe CYP/Luciferin
Chain of CYP2C19 (P33261 whole entry, canonical isoform): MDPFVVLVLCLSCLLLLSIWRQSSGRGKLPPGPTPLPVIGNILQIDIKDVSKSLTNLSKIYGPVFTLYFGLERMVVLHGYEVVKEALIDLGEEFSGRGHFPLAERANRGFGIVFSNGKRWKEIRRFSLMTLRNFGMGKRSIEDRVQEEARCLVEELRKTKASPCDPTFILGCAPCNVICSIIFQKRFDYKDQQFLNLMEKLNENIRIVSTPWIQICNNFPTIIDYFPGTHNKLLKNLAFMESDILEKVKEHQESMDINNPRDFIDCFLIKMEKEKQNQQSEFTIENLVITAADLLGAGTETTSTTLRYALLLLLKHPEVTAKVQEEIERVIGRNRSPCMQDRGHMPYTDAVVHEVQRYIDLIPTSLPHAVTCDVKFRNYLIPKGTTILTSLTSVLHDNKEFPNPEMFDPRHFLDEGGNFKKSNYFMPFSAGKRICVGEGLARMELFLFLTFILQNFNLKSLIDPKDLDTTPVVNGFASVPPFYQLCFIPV
Outline: (§1)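 Tested at 10 μM using microsomal preparations of each CYP isoform from baculovirus-infected insect cells on a luminescent P450-Glo platform. The enzyme acts on its substrate to give light, and a fall in luminescence indicates inhibition.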

[7] = target: Bifunctional dihydrofolate reductase-thymidylate synthase (Leishmania major, UniProt P07382); test: Inhibition of recombinant Leishmania major DHFR-TS expressed in Escherichia coli BL21 (DE3) cells using dihydrofolate as substrate in presence of NADPH by spectrophotometric analysis
Chain of Bifunctional dihydrofolate reductase-thymidylate synthase (Leishmania major, UniProt P07382) (P07382 whole entry): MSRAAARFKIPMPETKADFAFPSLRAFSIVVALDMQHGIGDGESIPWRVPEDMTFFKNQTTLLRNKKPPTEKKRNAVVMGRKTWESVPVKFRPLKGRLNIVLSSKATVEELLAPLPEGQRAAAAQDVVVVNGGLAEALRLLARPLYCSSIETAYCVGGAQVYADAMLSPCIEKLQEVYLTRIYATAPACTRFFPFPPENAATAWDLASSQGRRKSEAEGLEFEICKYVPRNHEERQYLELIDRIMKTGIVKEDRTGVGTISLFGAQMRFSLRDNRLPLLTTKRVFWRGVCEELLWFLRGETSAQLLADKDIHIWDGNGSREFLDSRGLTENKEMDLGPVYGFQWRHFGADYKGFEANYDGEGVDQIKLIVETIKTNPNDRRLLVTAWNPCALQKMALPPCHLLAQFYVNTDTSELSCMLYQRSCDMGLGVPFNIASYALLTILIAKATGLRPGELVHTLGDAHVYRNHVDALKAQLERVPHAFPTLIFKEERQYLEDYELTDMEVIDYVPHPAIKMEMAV

[8] = system: human DHFR versus Leishmania major DHFR; test: Selectivity index, ratio of IC50 for human DHFR to IC50 for Leishmania major DHFR; format: toxicity; conditions: read-out: Ratio IC50
[9] = target: T2, Pteridine reductase, putative (Trypanosoma brucei, UniProt Q581W1); test: Inhibition of recombinant Trypanosoma brucei PTR1 expressed in Escherichia coli BL21 (DE3) cells using H2B as substrate in presence of cytochrome c and NADPH by envision multilabel reader
T2 sequence (Q581W1 whole entry): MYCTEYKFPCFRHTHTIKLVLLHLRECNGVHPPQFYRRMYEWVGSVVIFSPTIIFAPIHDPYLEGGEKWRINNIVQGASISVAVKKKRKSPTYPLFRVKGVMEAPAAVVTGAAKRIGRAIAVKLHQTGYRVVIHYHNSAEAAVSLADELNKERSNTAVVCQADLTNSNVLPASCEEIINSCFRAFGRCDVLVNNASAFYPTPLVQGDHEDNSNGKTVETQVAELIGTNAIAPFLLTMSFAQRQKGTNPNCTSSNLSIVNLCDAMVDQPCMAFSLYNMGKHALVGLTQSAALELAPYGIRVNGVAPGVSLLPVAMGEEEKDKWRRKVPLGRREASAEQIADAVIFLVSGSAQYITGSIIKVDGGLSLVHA

[10] = target: T3, Pteridine reductase 1 (Leishmania major, UniProt Q01782); test: Inhibition of recombinant Leishmania major PTR1 expressed in Escherichia coli BL21 (DE3) cells using H2B as substrate in presence of cytochrome c and NADPH by envision multilabel reader
T3 sequence (Q01782 whole entry): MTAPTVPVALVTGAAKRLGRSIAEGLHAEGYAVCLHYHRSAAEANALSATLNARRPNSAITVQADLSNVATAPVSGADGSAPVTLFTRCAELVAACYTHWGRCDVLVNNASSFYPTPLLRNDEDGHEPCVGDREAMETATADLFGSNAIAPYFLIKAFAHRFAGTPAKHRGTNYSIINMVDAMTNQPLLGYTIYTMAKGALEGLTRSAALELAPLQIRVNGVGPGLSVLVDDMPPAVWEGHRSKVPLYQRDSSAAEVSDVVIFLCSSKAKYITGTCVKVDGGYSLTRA

[11] = system: human DHFR versus Leishmania major PTR1; test: Selectivity index, ratio of IC50 for human DHFR to IC50 for Leishmania major PTR1; format: toxicity; conditions: read-out: Ratio IC50
[12] = target: T4, CYP1A2 (Homo sapiens, UniProt P05177); test: Inhibition of CYP1A2 (unknown origin) expressed in baculovirus-infected insect cells at 10 uM using CYP/Luciferin as substrate incubated for 30 mins in presence of NADPH by luminescence based analysis relative to control; format: ADME; conditions: probe CYP/Luciferin; outline: as §1
T4 sequence (P05177 whole entry): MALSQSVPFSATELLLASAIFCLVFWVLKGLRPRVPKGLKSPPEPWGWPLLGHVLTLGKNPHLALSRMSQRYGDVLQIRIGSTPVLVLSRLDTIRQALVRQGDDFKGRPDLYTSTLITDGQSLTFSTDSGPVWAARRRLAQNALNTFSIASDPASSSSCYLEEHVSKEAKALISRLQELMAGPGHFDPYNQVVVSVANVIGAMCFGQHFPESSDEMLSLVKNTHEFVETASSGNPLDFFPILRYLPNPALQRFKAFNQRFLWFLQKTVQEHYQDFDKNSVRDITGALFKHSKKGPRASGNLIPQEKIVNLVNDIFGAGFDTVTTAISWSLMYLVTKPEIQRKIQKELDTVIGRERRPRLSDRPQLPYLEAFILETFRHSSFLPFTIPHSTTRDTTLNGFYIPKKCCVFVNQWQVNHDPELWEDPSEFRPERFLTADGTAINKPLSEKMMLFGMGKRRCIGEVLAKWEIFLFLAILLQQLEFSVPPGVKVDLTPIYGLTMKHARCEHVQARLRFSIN

[13] = target: Bifunctional dihydrofolate reductase-thymidylate synthase (Trypanosoma brucei brucei, UniProt Q27783); test: Inhibition of recombinant Trypanosoma brucei DHFR-TS expressed in Escherichia coli BL21 (DE3) cells using dihydrofolate as substrate in presence of NADPH by spectrophotometric analysis
Chain of Bifunctional dihydrofolate reductase-thymidylate synthase (Trypanosoma brucei brucei, UniProt Q27783) (Q27783 whole entry): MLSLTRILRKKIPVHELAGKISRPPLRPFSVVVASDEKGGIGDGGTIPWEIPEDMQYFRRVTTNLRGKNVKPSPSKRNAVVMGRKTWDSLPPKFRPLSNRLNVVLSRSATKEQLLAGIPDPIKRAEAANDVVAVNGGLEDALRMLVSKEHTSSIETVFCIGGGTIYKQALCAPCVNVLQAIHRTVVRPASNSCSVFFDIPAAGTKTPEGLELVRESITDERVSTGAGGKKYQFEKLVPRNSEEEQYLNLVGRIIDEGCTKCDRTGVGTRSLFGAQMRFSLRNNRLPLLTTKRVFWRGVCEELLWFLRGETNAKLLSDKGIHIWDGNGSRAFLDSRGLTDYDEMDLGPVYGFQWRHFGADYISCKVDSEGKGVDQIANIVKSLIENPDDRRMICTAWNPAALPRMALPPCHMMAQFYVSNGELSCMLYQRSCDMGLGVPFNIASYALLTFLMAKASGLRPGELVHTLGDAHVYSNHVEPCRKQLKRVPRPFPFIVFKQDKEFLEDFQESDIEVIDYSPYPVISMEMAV

[14] = target: CYP2D6 (Homo sapiens, UniProt P10635); test: Inhibition of CYP2D6 (unknown origin) expressed in baculovirus-infected insect cells at 10 uM using CYP/Luciferin as substrate incubated for 30 mins in presence of NADPH by luminescence based analysis relative to control; format: ADME; conditions: probe CYP/Luciferin; outline: as §1
Chain of CYP2D6 (P10635 whole entry): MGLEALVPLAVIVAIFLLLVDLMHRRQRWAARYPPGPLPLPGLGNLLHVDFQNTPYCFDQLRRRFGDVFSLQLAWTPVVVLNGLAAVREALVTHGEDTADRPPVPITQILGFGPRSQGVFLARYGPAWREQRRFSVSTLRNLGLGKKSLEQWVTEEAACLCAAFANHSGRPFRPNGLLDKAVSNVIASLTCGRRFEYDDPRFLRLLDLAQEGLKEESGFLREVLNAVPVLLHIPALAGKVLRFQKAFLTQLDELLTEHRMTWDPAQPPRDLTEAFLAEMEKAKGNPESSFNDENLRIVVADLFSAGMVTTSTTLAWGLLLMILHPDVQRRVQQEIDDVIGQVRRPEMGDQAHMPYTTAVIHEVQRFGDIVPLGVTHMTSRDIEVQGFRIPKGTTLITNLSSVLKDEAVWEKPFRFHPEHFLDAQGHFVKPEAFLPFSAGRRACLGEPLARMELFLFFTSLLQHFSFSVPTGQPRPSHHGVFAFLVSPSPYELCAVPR

[15] = target: CYP2C9 (Homo sapiens, UniProt P11712); test: Inhibition of CYP2C9 (unknown origin) expressed in baculovirus-infected insect cells at 10 uM using CYP/Luciferin as substrate incubated for 30 mins in presence of NADPH by luminescence based analysis relative to control; format: ADME; conditions: probe CYP/Luciferin; outline: as §1
Chain of CYP2C9 (P11712 whole entry): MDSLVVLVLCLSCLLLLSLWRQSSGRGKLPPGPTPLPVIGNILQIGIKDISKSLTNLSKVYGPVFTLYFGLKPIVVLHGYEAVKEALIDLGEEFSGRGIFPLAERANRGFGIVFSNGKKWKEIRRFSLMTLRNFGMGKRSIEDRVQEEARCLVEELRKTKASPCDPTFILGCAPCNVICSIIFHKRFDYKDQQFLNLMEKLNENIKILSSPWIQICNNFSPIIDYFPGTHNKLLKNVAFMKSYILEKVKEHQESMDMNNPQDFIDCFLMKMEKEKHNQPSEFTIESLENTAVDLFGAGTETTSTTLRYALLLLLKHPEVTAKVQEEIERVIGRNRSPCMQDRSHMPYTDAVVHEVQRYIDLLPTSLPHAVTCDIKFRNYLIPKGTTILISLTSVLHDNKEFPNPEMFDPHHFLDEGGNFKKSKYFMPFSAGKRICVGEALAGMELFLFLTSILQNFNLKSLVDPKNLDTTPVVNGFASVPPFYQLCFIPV

Row | SMILES | IC50 [1] | Activity [2] | selectivity ratio [3] | selectivity ratio [4] | Activity [5] | inhibition at 0.5 h, 10 µM [6] | IC50 [7] | selectivity ratio [8] | IC50 [9] | IC50 [10] | selectivity ratio [11] | inhibition at 0.5 h, 10 µM [12] | IC50 [13] | inhibition at 0.5 h, 10 µM [14] | inhibition at 0.5 h, 10 µM [15]
1 | COC(=O)C1CCN(C(=O)Cc2ccc(NCc3cnc4nc(N)nc(N)c4n3)cc2)CC1 | 35 µM | 0% | 56 | 250 | 100% | 12% | 850 nM | 41 | 140 nM | 1140 nM | 31 | 12% | 620 nM |  | 
2 | COC(=O)C1CCN(C(=O)c2ccc(N(CCO)Cc3cnc4nc(N)nc(N)c4n3)cc2)CC1 |  | 0% |  |  | 100% |  | 1210 nM |  | 200 nM |  |  |  | 1260 nM | 0% | 
3 | COC(=O)C1CCN(C(=O)c2ccc(N(CCCO)Cc3cnc4nc(N)nc(N)c4n3)cc2)CC1 | 15 µM | 0% | 35 | 500 | 100% |  | 760 nM | 20 | 30 nM | 220 nM | 68 |  | 430 nM |  | 17%
